Laboratory results reported in ChEMBL document CHEMBL1132148, “Synthesis and biological activity of (hydroxymethyl)- and (diethylaminomethyl)benzopsoralens” (J Med Chem, 1999).
The source made the active and inactive calls. The calls are words filed in the database; no cut-off is given here.

Assays:
[1] = The IC50-dark is the drug concentration necessary to induce a 50% inhibition of clonal growth by incubation at the ground state by keeping mammalian cells in the dark.; assay type: functional
Procedure, shortened: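 HeLa cells seeded at 1.5–2 × 10^5 were exposed after 24 h to compound in serum-containing growth medium for 3 h at 37 °C under 5% CO2, in the dark and without UVA. Controls had 0.5% DMSO. Afterwards 200 cells were replated and grown 7 days, and colonies of ≥50 cells were counted. IC50 is the concentration halving clonal efficiency.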

[2] = The IC50-dark is the drug concentration necessary to induce a 50% inhibition of DNA synthesis by incubation at the ground state by keeping mammalian cells in the dark.; assay type: functional
Procedure, shortened: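 Ehrlich cells (Lettré strain) in PBS received compound at room temperature without irradiation, with final DMSO ≤0.5%. They were then held 30 min at 37 °C in the dark with 40 kBq·mL-1 [3H]thymidine. DNA-incorporated radioactivity is expressed as % of untreated controls, and IC50 is the concentration giving 50% inhibition.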

Cavia porcellus [3] = species: Cavia porcellus; test: Phototoxicity on guinea pig skin was calculated at concentration of 30 uM.cm-2 and UVA light dose 20 kJ.me-2.-- indicates no erythemia.; assay type: functional, organism-based
Procedure, shortened: (§1)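 Depilated albino guinea pigs (outbred Dunkin-Hartley) received test compounds topically as 4.5 mM methanol solutions and were then exposed to UVA. The read-out was erythema scoring.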

[4] = The IC50-UVA is the dose of UVA light which in the presence of fixed drug concentration (20 uM) is necessary to induce a 50% inhibition of DNA synthesis by incubation at the ground state by keeping mammalian cells in the dark.; assay type: functional
Procedure, shortened: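 Ehrlich cells (Lettré strain) at 2 × 10^7 cells·mL-1 in PBS were irradiated with increasing UVA doses in the presence of 20 μM compound, with final DMSO ≤0.5%. Then 10^6 cells were labelled with 40 kBq·mL-1 [3H]thymidine for 30 min at 37 °C. Incorporation is given as % of untreated control, and IC50-UVA is the UVA dose (kJ·m-2) giving 50% inhibition.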

[5] = The IC50-UVA is the dose of UVA light which in the presence of fixed drug concentration (20 uM) is necessary to induce a 50% inhibition of clonal growth by incubation at the ground state by keeping mammalian cells in the dark; assay type: functional
Procedure, shortened: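 HeLa cells were grown in F-12 Ham with 5% FCS at 37 °C under 5% CO2, seeded at 1.5–2 × 10^5 and given 20 μM compound after 24 h. Cells had 15 min of dark uptake, then increasing UVA doses. Afterwards 200 cells were replated in 10% FCS medium for 7 days and colonies of ≥50 cells were counted. Clonal efficiency is colonies over cells seeded. IC50-UVA is the UVA dose giving 50% inhibition.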

Cavia porcellus [6] = species: Cavia porcellus; test: Phototoxicity on guinea pig skin was calculated at concentration of 2 uM.cm-2 and UVA light dose 5 kJ.me-2.-- indicates no erythemia; assay type: functional, organism-based; procedure, shortened: as §1
Cavia porcellus [7] = species: Cavia porcellus; test: Phototoxicity on guinea pig skin was calculated at concentration of 30 uM.cm-2 and UVA light dose 5 kJ.me-2. ++++ medium erythemia; assay type: functional, organism-based; conditions: in the assay text read “strong erythema with edema” for “medium erythemia”; procedure, shortened: as §1
Cavia porcellus [8] = species: Cavia porcellus; test: Phototoxicity on guinea pig skin was calculated at concentration of 4 uM.cm-2 and UVA light dose 5 kJ.me-2.+-- barely erythemia; assay type: functional, organism-based; procedure, shortened: as §1

Row | SMILES | IC50 [2] [µM] | IC50 [4] [kJ m**-2] | IC50 [1] [µM] | Intensity of erythemia (Cavia porcellus [3]) | IC50 [5] [kJ m**-2] | Intensity of erythemia (Cavia porcellus [6]) | Intensity of erythemia (Cavia porcellus [7]) | Intensity of erythemia (Cavia porcellus [8])
1 | CCN(CC)Cc1c2ccc(=O)oc2cc2oc3ccccc3c12 | > 30 | > 30 | > 30 | no erythemia | > 30 |  |  | 
2 | COc1c2occc2cc2ccc(=O)oc12 [METHOXSALEN] | > 30 | 3.59 | > 30 |  | 1.23 | inactive | Active | Partially active
3 | O=c1oc2cc3oc4ccccc4c3cc2cc1CO | > 30 | 16.8 | > 30 | no erythemia | 1.06 |  |  | 
4 | CCN(CC)Cc1c2oc(=O)ccc2cc2c1oc1ccccc12 | 10.7 | 9.3 | 10.7 | no erythemia | 0.65 |  |  | 
5 | CCN(CC)Cc1cc2cc3c(cc2oc1=O)oc1ccccc13 | > 30 | > 30 | > 30 | no erythemia | > 30 |  |  | 
6 | CCN(CC)Cc1ccc2c(c1)oc1cc3oc(=O)cc(C)c3cc12 | > 30 | 2.22 | > 30 | no erythemia | 1.83 |  |  | 

The next lines start with results.

Row | IC50 [2] [µM] | IC50 [4] [kJ m**-2] | SMILES | IC50 [1] [µM] | Intensity of erythemia (Cavia porcellus [3]) | IC50 [5] [kJ m**-2] | Intensity of erythemia (Cavia porcellus [6]) | Intensity of erythemia (Cavia porcellus [7]) | Intensity of erythemia (Cavia porcellus [8])
7 | > 30 | 0.48 | Cc1cc(=O)oc2cc3oc4cc(CO)ccc4c3cc12 | > 30 | no erythemia | 0.16 |  |  | 
8 | 10.9 | 8.3 | O=c1ccc2c(CO)c3c(cc2o1)oc1ccccc13 | 25 | no erythemia | 0.23 |  |  | 
9 | 0.94 | 0.67 | O=c1cc(CO)c2cc3c(cc2o1)oc1ccccc13 | 3.8 | no erythemia | 0.11 |  |  | 
10 | 3 | 0.97 | O=c1ccc2cc3c(oc4ccccc43)c(CO)c2o1 | 6.8 | no erythemia | 0.19 |  |  | 
